Results as given in ChEMBL document CHEMBL2169854, “New insight into the central benzodiazepine receptor-ligand interactions: design, synthesis, biological evaluation, and molecular modeling of 3-substituted 6-phenyl-4H-imidazo[1,5-a][1,4]benzodiazepines and related compounds” (J Med Chem, 2011).
Calls of active or inactive are those of the source. No cut-off for these calls is given here.

Columns and labels:
[1] = Displacement of [3H]flumazenil from central benzodiazepine receptor in bovine cortical membrane after 90 mins by beta liquid scintillation counting; assay type: cell membranes, Bos taurus
How it was run: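 At least six concentrations spanning 3 log units were tested in 2% DMSO. Ki was obtained by Cheng–Prusoff (Kd 0.85 nM bovine, 0.91 nM human), mean of three determinations.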

[2] = Displacement of [3H]flumazenil from central benzodiazepine receptor in human cortical membrane after 90 mins by beta liquid scintillation counting; assay type: cell membranes
Bos taurus = species: Bos taurus; assay: Ratio of Ki for central benzodiazepine receptor in bovine cortical membrane to Ki for central benzodiazepine receptor in bovine cortical membrane in presence of 50 uM GABA; assay type: cell membranes
Homo sapiens = species: Homo sapiens; assay: Ratio of Ki for central benzodiazepine receptor in human cortical membrane to Ki for central benzodiazepine receptor in human cortical membrane in presence of 50 uM GABA; assay type: cell membranes
Rattus norvegicus [3] = species: Rattus norvegicus; assay: Agonist activity at central benzodiazepine receptor in Sprague-Dawley rat cerebrocortical synaptoneurosomes assessed as increase in GABA-induced [36]chloride ion flow after 10 seconds by beta liquid scintillation counting; assay type: functional
How it was run: (§1)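 Cerebral cortex from male Sprague-Dawley rats was homogenised and filtered, and synaptoneurosomes were washed in HEPES pH 7 buffer (145 mM NaCl, 5 mM KCl, 5 mM MgCl2, 1 mM CaCl2, 10 mM glucose). Aliquots of 1.5–2 mg protein were preincubated 10 min at 30 C. Drug was added with 0.2 μCi 36Cl−, uptake was stopped at 10 s, and filter-bound radioactivity was counted by scintillation.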

Rattus norvegicus [4] = species: Rattus norvegicus; assay: Antagonist activity at central benzodiazepine receptor in Sprague-Dawley rat cerebrocortical synaptoneurosomes assessed as effect on GABA-induced [36]chloride ion flow after 10 seconds by beta liquid scintillation counting; assay type: functional; how it was run: as §1
Mus musculus [5] = assay: Anxiolytic effect in mouse assessed as increase in time spent in light compartment at 1 mg/kg, ip by light/dark box test; assay type: functional, organism-based; parameters: dose 1 mg/kg
How it was run: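 Male mice were used. Compound was given orally as a suspension in 1% CMC; diazepam was given ip in saline; volume 10 mL/kg. Each mouse was placed in the lit side of a two-compartment light/dark box and observed for 5 min, scoring time in the light and transfers. Groups were compared by ANOVA with Fisher PLSD.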

Mus musculus [6] = assay: Myorelaxant activity in mouse assessed as motor coordination measuring number of falls at 1 mg/kg, ip measured for 30 seconds after 45 mins of compound administration by rotarod test; assay type: functional, organism-based; parameters: dose 1 mg/kg
[7] = target: T1, GABA-A receptor; alpha-1/beta-2/gamma-2 (Homo sapiens) (UniProt P14867+P47870+P18507); assay: (§2) Modulation of human recombinant GABA-A alpha1beta2gamma2L receptor expressed in Xenopus laevis oocytes assessed as effect on GABA-induced chloride current at 1 uM incubated 60 seconds before addition of GABA measured after 30 seconds at holding potential -70 mV by two-microelectrode voltage clamp technique relative to control; assay type: cell-based; conditions: Oocyte
[8] = target: T1, GABA-A receptor; alpha-1/beta-2/gamma-2 (Homo sapiens); assay: as §2, with “at 10” for “at 1”; assay type: cell-based; conditions: Oocyte
[9] = target: T2, GABA A receptor alpha-1/beta-1/gamma-2 (Homo sapiens) (UniProt P14867+P18507+P18505); assay: as §2, with “alpha1beta1gamma2L” for “alpha1beta2gamma2L”; assay type: cell-based; conditions: Oocyte
[10] = target: T2, GABA A receptor alpha-1/beta-1/gamma-2 (Homo sapiens); assay: as §2, with “alpha1beta1gamma2L” for “alpha1beta2gamma2L”, “10” for “1”; assay type: cell-based; conditions: Oocyte
Oocyte [11] = assay: as §2, with “alpha5beta2gamma2L” for “alpha1beta2gamma2L”; assay type: cell-based
Oocyte [12] = assay: as §2, with “alpha5beta2gamma2L” for “alpha1beta2gamma2L”, “10” for “1”; assay type: cell-based
[13] = target: T1, GABA-A receptor; alpha-1/beta-2/gamma-2 (Homo sapiens); assay: (§3) Antagonist at human recombinant GABA-A alpha1beta2gamma2L receptor expressed in Xenopus laevis oocytes assessed as blockade of diazepam-induced potentiation of GABA-induced chloride current at 10 uM incubated 60 seconds before addition of GABA measured after 30 seconds at holding potential -70 mV by two-microelectrode voltage clamp technique; assay type: functional, cell-based; conditions: Oocyte
How it was run: (§4)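 Oocytes expressing human α1β2γ2L, α2β1γ2L or α5β2γ2L receptors were clamped at −70 mV. Compound at 10 μM was tested against the enhancement of the GABA EC10 response by 1.0 μM diazepam, with 60 s preapplication and 30 s coapplication. The response was expressed as percent potentiation, from 2–3 oocytes.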

[14] = target: T2, GABA A receptor alpha-1/beta-1/gamma-2 (Homo sapiens); assay: as §3, with “alpha1beta1gamma2L” for “alpha1beta2gamma2L”; assay type: functional, cell-based; conditions: Oocyte
Oocyte [15] = assay: as §3, with “alpha5beta2gamma2L” for “alpha1beta2gamma2L”; assay type: functional, cell-based; how it was run: as §4
[16] = target: T1, GABA-A receptor; alpha-1/beta-2/gamma-2 (Homo sapiens); assay: as §2, with “at 0.01” for “at 1”; assay type: cell-based; conditions: Oocyte
[17] = target: T1, GABA-A receptor; alpha-1/beta-2/gamma-2 (Homo sapiens); assay: as §2, with “at 0.1” for “at 1”; assay type: cell-based; conditions: Oocyte

Clc1ccc(C2=NCc3c(-c4nnn[nH]4)ncn3-c3ccc(Cl)cc32)cc1
Ki [1]: > 10000 nM

CN1C(=O)CN=C(c2ccccc2F)c2cc([N+](=O)[O-])ccc21 [FLUNITRAZEPAM]
Ki [1]: 5.17 nM | Ki [2]: 6.5 nM | Ratio Ki (Bos taurus): 1.68 | Ratio Ki (Homo sapiens): 1.6 | Activity (Rattus norvegicus [3]): Active

CCOC(=O)c1ncn2c1CN=C(c1ccc(C)cc1)c1cc(Cl)ccc1-2
Ki [1]: 199 nM | Ki [2]: 178 nM | Ratio Ki (Bos taurus): 1.05

CC(C)(C)OC(=O)c1ncn2c1CN=C(c1ccc(Cl)cc1)c1cc(Cl)ccc1-2
Ki [1]: 1300 nM

CCOC(=O)c1ncn2c1C(C)N=C(c1ccccc1)c1ccccc1-2 (stereo unspecified)
Ki [1]: 453 nM | Ki [2]: 750 nM | Ratio Ki (Bos taurus): 1.3

CCOC(=O)c1ncn2c1CN(C)C(=O)c1cc(F)ccc1-2 [FLUMAZENIL]
Ki [1]: 1.9 nM | Activity (Rattus norvegicus [4]): Active

CCOC(=O)c1ncn2c1CN=C(c1cccc([N+](=O)[O-])c1)c1cc(Cl)ccc1-2
Ki [1]: 1.7 nM | Ki [2]: 2.3 nM | Ratio Ki (Bos taurus): 0.99 | Ratio Ki (Homo sapiens): 0.98 | Activity (Rattus norvegicus [4]): Active

CN1C(=O)CN=C(c2ccccc2)c2cc(Cl)ccc21
Activity (Mus musculus [5]): Active | Activity (Mus musculus [6]): Active

CN(C)C(=O)c1ncn2c1CN=C(c1ccc(Cl)cc1)c1cc(Cl)ccc1-2
Ki [1]: > 10000 nM

O=C1OCCC2N=C(c3ccccc3)c3ccccc3-n3cnc1c32 (stereo unspecified)
Ki [1]: 283 nM | Ratio Ki (Bos taurus): 0.95

CNC(=O)c1ncn2c1CN=C(c1ccc(Cl)cc1)c1cc(Cl)ccc1-2
Ki [1]: > 10000 nM

CCOC(=O)c1ncn2c1CN=C(c1ccc(F)cc1)c1ccccc1-2
Ki [1]: 11.5 nM | Ki [2]: 20.8 nM | Ratio Ki (Bos taurus): 0.77 | Ratio Ki (Homo sapiens): 0.96 | Activity (Rattus norvegicus [4]): Active

CCOC(=O)c1ncn2c1CN=C(c1ccc(OC)cc1)c1cc(Cl)ccc1-2
Ki [1]: 210 nM | Ki [2]: 227 nM

CCOC(=O)c1ncn2c1CN=C(c1ccc(Cl)cc1)c1ccc3ccccc3c1-2
Ki [1]: > 10000 nM

CCOC(=O)c1ncn2c1C(C)N=C(c1ccc(F)cc1)c1cc(F)ccc1-2 (stereo unspecified)
Ki [1]: 510 nM | Ki [2]: 550 nM | Ratio Ki (Bos taurus): 1.19

N#Cc1ncn2c1CN=C(c1ccc(Cl)cc1)c1cc(Cl)ccc1-2
Ki [1]: 1650 nM

CCOC(=O)c1ncn2c1CN=C(c1ccc(OC)cc1)c1ccccc1-2
Ki [1]: 110 nM | Ki [2]: 120 nM | Ratio Ki (Bos taurus): 0.78

CCOC(=O)c1ncn2c1CN=C(c1cccc([N+](=O)[O-])c1)c1cc(F)ccc1-2
Activity [7]: 14% | Activity [8]: -24% | Activity [9]: 10% | Activity [10]: -3.3% | Activity (Oocyte [11]): 27% | Activity (Oocyte [12]): -2.5% | Activity [13]: Active | Activity [14]: Active | Activity (Oocyte [15]): Active

NC(=O)c1ncn2c1CN=C(c1ccc(Cl)cc1)c1cc(Cl)ccc1-2
Ki [1]: > 10000 nM

CCOC(=O)c1ncn2c1CN=C(c1ccc(Cl)cc1)c1ccccc1-2
Ki [1]: 12.7 nM | Ki [2]: 22.5 nM | Ratio Ki (Bos taurus): 0.84 | Ratio Ki (Homo sapiens): 0.87 | Activity (Rattus norvegicus [4]): Active | Activity [16]: 13% | Activity [17]: 1% | Activity [7]: 3.6% | Activity [8]: 6.3% | Activity [9]: -7% | Activity [10]: -18% | Activity (Oocyte [11]): -0.5% | Activity (Oocyte [12]): 0% | Activity [13]: Active | Activity [14]: Active | Activity (Oocyte [15]): Active

CCOC(=O)c1ncn2c1CN=C(c1cccc3ccccc13)c1cc(Cl)ccc1-2
Ki [1]: 186 nM | Ki [2]: 216 nM | Ratio Ki (Bos taurus): 1.3

CCOC(=O)c1ncn2c1CN=C(c1ccc(Cl)cc1)c1cc(Cl)ccc1-2
Ki [1]: 236 nM | Ki [2]: 210 nM | Ratio Ki (Bos taurus): 1.3

CCOC(=O)c1ncn2c1CN=C(c1ccc(F)cc1)c1cc(Cl)ccc1-2
Ki [1]: 188 nM | Ki [2]: 212 nM | Ratio Ki (Bos taurus): 1.25
